The values that follow come from ChEMBL document CHEMBL3997787, “New pyridazinone-4-carboxamides as new cannabinoid receptor type-2 inverse agonists: Synthesis, pharmacological data and molecular docking” (Eur J Med Chem, 2017).

The target of assay [1] is T1, Cannabinoid receptor 1 (Homo sapiens, UniProt P21554). Description: Displacement of [3H]CP55940 from human CB1 receptor expressed in HEK293 EBNA cell membranes after 90 mins by liquid scintillation and luminescence counting method. In general terms: Displacement assays read how much labelled ligand stays bound in the presence of the test substance.
T1 sequence (P21554 whole entry): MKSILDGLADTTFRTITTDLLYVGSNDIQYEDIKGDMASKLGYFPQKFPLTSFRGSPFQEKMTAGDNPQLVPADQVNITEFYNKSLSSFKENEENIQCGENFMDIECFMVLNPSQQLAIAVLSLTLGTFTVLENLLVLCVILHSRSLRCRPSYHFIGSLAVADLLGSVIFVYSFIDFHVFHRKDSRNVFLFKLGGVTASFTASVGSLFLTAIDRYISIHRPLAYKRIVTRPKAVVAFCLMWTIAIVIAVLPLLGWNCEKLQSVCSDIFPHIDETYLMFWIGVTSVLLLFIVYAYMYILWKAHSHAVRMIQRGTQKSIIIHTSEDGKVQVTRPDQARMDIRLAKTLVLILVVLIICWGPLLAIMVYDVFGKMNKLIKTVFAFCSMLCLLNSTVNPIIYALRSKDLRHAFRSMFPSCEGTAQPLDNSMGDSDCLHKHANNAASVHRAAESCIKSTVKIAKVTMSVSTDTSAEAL
Assay [2] has as its target T2, Cannabinoid receptor 2 (Homo sapiens, UniProt P34972). Description: Displacement of [3H]CP55940 from human CB2 receptor expressed in HEK293 EBNA cell membranes after 90 mins by liquid scintillation and luminescence counting method.
The species entered for another assay is Homo sapiens. Description: Selectivity ratio of Ki for human CB1 receptor to Ki for human CB2 receptor.
For assay [3], the target named is T1, Cannabinoid receptor 1. Description: Displacement of [3H]CP55940 from human CB1 receptor expressed in HEK293 EBNA cell membranes at 4 uM after 90 mins by liquid scintillation and luminescence counting method relative to control. In outline: (§1)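 Single-concentration screen (4 µM) on transfected-cell membranes with human CB1R (about 8 µg/well, 0.1 nM [³H]CP,55-940, pH 7.4 Tris/MgCl₂/EDTA/0.5 mg/mL BSA) or CB2R (1.33 µg/well, 0.15 nM radioligand, pH 7.5 Tris/MgCl₂/EGTA/1 mg/mL BSA). Incubated 90 min at 30 °C. Nonspecific binding defined with 10 µM WIN 55,212-2; 100% binding taken without compound. Filtered through PEI-soaked GF/C filters and counted.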

In assay [4] the target is T2, Cannabinoid receptor 2. Nature of the assay: Displacement of [3H]CP55940 from human CB2 receptor expressed in HEK293 EBNA cell membranes at 4 uM after 90 mins by liquid scintillation and luminescence counting method relative to control. In outline:
as §1

Assay [5] concerns the target T2, Cannabinoid receptor 2. Description: Inverse agonist activity at human CB2 receptor expressed in HEK293 EBNA cell membranes after 30 mins by [35S]-GTPgammaS binding assay. The class given is functional. The essentials: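 Saponin-permeabilized CB2R membranes (5 µg/well) with 0.3 nM [35S]-GTPγS and 10 µM GDP in 20 mM HEPES, 100 mM NaCl, 10 mM MgCl₂, pH 7.4. Compounds at 10⁻¹² to 10⁻⁵ M, 30 min at 30 °C; nonspecific signal with 10 µM GTPγS. Filtered, washed with 10 mM sodium phosphate and counted. IC50 and Emax from curve fitting, mean ± SEM of at least three triplicate experiments.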
For orientation: GTPγS is a poorly hydrolysed GTP analogue; its binding reports G protein activation.

T2 sequence (P34972 whole entry): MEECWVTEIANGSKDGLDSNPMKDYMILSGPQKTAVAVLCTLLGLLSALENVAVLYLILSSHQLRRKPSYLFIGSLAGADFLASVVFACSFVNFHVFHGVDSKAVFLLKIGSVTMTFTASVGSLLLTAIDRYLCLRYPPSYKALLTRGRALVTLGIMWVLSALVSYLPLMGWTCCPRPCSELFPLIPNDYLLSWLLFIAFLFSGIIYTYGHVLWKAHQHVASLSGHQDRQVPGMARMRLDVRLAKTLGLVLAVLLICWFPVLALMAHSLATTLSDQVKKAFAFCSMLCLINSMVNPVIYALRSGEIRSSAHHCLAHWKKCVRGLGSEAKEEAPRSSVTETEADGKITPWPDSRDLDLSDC

The term Ki denotes a measure of affinity in units of concentration, obtained from inhibition or displacement. For the molecule `Cc1ccc(Cn2nc(-c3ccc(Cl)c(C)c3)cc(C(=O)NC34CC5CC(CC(C5)C3)C4)c2=O)cc1`, the Ki result at Cannabinoid receptor 1 [1] (hek293) and at Cannabinoid receptor 2 [2] (hek293) was “Nd(Insoluble)” in each case.

Broadly, the inhibition is the change of the read-out against control, counted positive when it falls. The low end stands for a weak effect, the high end for a strong effect. On to `O=C(NC1CCCCC1)c1cc(-c2ccccc2)nn(Cc2ccc(F)cc2)c1=O`, for which the Ratio Ki in the assay listed under Homo sapiens was determined as 11. The inhibition at Cannabinoid receptor 1 [3] and on Cannabinoid receptor 2 [4] was over 70% each time. Besides, the Ki at Cannabinoid receptor 1 [1] (read-out: Ki) is 467 nM; at Cannabinoid receptor 2 [2] (read-out: Ki) it was 44 nM.

In the case of `Cc1ccc(Cn2nc(-c3ccc(Cl)c(C)c3)cc(C(=O)NC3CCCCC3)c2=O)cc1`, the Ratio Ki in the assay filed under Homo sapiens is over 16.6. For the same molecule, the inhibition on Cannabinoid receptor 1 [3] and at Cannabinoid receptor 2 [4] was over 70% in each case. The Ki on Cannabinoid receptor 1 [1] (read-out: Ki) was over 4000 nM; on Cannabinoid receptor 2 [2] (read-out: Ki), 240 nM.

By Emax is commonly meant the maximal effect, on the per cent scale that the assay sets. The IC50 is the point on the concentration scale where inhibition reaches its midpoint. As for `C[C@H]1CC[C@@H](NC(=O)c2cc(-c3ccccc3)nn(Cc3ccc(F)cc3)c2=O)CC1`, the Ratio Ki in the assay filed under Homo sapiens is 20. Also, the inhibition at Cannabinoid receptor 1 [3] and at Cannabinoid receptor 2 [4] was over 70% throughout. In addition, on Cannabinoid receptor 2 [5], the Emax is -65.7%. Further, on Cannabinoid receptor 2 [5], the IC50 is 35.2 nM. The figures for the Ki on Cannabinoid receptor 1 [1] (read-out: Ki) and on Cannabinoid receptor 2 [2] (read-out: Ki) were 115 nM and 5.7 nM, respectively.

Consider `O=C(NC12CC3CC(CC(C3)C1)C2)c1cc(-c2ccccc2)nn(Cc2ccc(F)cc2)c1=O`, for which the Ki result on Cannabinoid receptor 1 [1] (hek293) and on Cannabinoid receptor 2 [2] (hek293) was “Nd(Insoluble)” throughout.

Turning to `Cc1cc(-c2cc(C(=O)N[C@H]3CC[C@H](C)CC3)c(=O)n(Cc3ccc(F)cc3)n2)ccc1Cl`, the Ratio Ki in the assay filed under Homo sapiens is over 444. In addition, the inhibition at Cannabinoid receptor 1 [3] and on Cannabinoid receptor 2 [4] was over 70% each time. Further, the Ki on Cannabinoid receptor 1 [1] (read-out: Ki) was over 4000 nM; on Cannabinoid receptor 2 [2] (read-out: Ki), 9 nM.

`Cc1ccc(Cn2nc(C(=O)N[C@@H]3C(C)(C)[C@@H]4CC[C@@]3(C)C4)cc2-c2ccc(Cl)c(C)c2)cc1`: on Cannabinoid receptor 2 [5], the Emax is -63.2%.

Regarding `Cc1cc(-c2cc(C(=O)NC3CCCCCC3)c(=O)n(Cc3ccc(F)cc3)n2)ccc1Cl`, in the assay filed under Homo sapiens, the Ratio Ki was over 816. Moreover, the inhibition on Cannabinoid receptor 1 [3] and at Cannabinoid receptor 2 [4] was over 70% each time. Further, the Ki at Cannabinoid receptor 1 [1] (read-out: Ki) was over 4000 nM; on Cannabinoid receptor 2 [2] (read-out: Ki), 4.9 nM.

Take `Cc1cc(-c2cc(C(=O)N[C@H]3CC[C@@H](C)CC3)c(=O)n(Cc3ccc(F)cc3)n2)ccc1Cl`: the Ratio Ki in the assay filed under Homo sapiens was over 2000. Further, the inhibition at Cannabinoid receptor 1 [3] and on Cannabinoid receptor 2 [4] was over 70% throughout. The Emax at Cannabinoid receptor 2 [5] was -43.8%. The same molecule came in with an IC50 on Cannabinoid receptor 2 [5] of 20.7 nM. In addition, the Ki was over 4000 nM on Cannabinoid receptor 1 [1] (read-out: Ki) and 2 nM at Cannabinoid receptor 2 [2] (read-out: Ki).

As to `Cc1cc(-c2cc(C(=O)N[C@@H]3C(C)(C)[C@@H]4CC[C@@]3(C)C4)c(=O)n(Cc3ccc(F)cc3)n2)ccc1Cl`, the Ratio Ki in the assay filed under Homo sapiens was over 1540. Further, the inhibition at Cannabinoid receptor 1 [3] and at Cannabinoid receptor 2 [4] was over 70% in each case. The Emax on Cannabinoid receptor 2 [5] was -58.7%. For the same molecule, the IC50 at Cannabinoid receptor 2 [5] was 51.2 nM. Besides, the figures for the inhibitory constant (Ki) on Cannabinoid receptor 1 [1] (read-out: Ki) and at Cannabinoid receptor 2 [2] (read-out: Ki) were over 4000 nM and 2.6 nM, respectively.

In the case of `C[C@H]1CC[C@H](NC(=O)c2cc(-c3ccccc3)nn(Cc3ccc(F)cc3)c2=O)CC1`, the Ratio Ki in the assay filed under Homo sapiens amounted to 5. Also, the inhibition on Cannabinoid receptor 1 [3] and at Cannabinoid receptor 2 [4] was over 70% each time. Besides, the results for the inhibition constant (Ki) on Cannabinoid receptor 1 [1] (read-out: Ki) and on Cannabinoid receptor 2 [2] (read-out: Ki) were 322 nM and 66 nM, respectively.

In the case of `Cc1cc(-c2cc(C(=O)NC3CCCCC3)c(=O)n(Cc3ccc(F)cc3)n2)ccc1Cl`, the Ratio Ki in the assay listed under Homo sapiens is over 851. Besides, the inhibition on Cannabinoid receptor 1 [3] and at Cannabinoid receptor 2 [4] was over 70% in each case. In addition, the Emax at Cannabinoid receptor 2 [5] was -60.7%. On Cannabinoid receptor 2 [5], this molecule showed an IC50 of 25.3 nM. Moreover, the Ki is over 4000 nM on Cannabinoid receptor 1 [1] (read-out: Ki) and 4.7 nM at Cannabinoid receptor 2 [2] (read-out: Ki).

Take `Cc1cc(-c2cc(C(=O)NC34CC5CC(CC(C5)C3)C4)c(=O)n(Cc3ccc(F)cc3)n2)ccc1Cl`: the Ratio Ki in the assay filed under Homo sapiens was over 1180. The inhibition on Cannabinoid receptor 1 [3] and at Cannabinoid receptor 2 [4] was over 70% throughout. Besides, the figures for the Ki on Cannabinoid receptor 1 [1] (read-out: Ki) and on Cannabinoid receptor 2 [2] (read-out: Ki) were over 4000 nM and 3.4 nM, respectively.

Consider `Cc1ccc(Cn2nc(-c3ccc(Cl)c(C)c3)cc(C(=O)NC3CCCCCC3)c2=O)cc1`, for which the Ki entry on Cannabinoid receptor 1 [1] (hek293) and on Cannabinoid receptor 2 [2] (hek293) was “Nd(Insoluble)” throughout.

`O=C(NC1CCCCCC1)c1c2c(nn(Cc3ccc(F)cc3)c1=O)-c1ccccc1C2`: the inhibition at Cannabinoid receptor 1 [3] and on Cannabinoid receptor 2 [4] was over 70% in each case. Moreover, the Ki on Cannabinoid receptor 1 [1] (read-out: Ki) and at Cannabinoid receptor 2 [2] (read-out: Ki) was over 4000 nM in each case.

For `O=C(NC1CCCCCC1)c1cc(-c2ccccc2)nn(Cc2ccc(F)cc2)c1=O`, the Ratio Ki in the assay listed under Homo sapiens was determined as 2. Besides, the inhibition on Cannabinoid receptor 1 [3] and on Cannabinoid receptor 2 [4] was over 70% throughout. In addition, the inhibition constant (Ki) at Cannabinoid receptor 1 [1] (read-out: Ki) was found to be 33 nM; at Cannabinoid receptor 2 [2] (read-out: Ki), 16 nM.

For the molecule `Cc1cc(-c2cc(C(=O)NCCN3CCOCC3)c(=O)n(Cc3ccc(F)cc3)n2)ccc1Cl`, in the assay filed under Homo sapiens, the Ratio Ki is over 12.9. Further, the inhibition on Cannabinoid receptor 1 [3] and at Cannabinoid receptor 2 [4] was over 70% each time. For the same molecule, the values for the Ki on Cannabinoid receptor 1 [1] (read-out: Ki) and on Cannabinoid receptor 2 [2] (read-out: Ki) were over 4000 nM and 311 nM, respectively.
